Inhibition and IC50 data for four compounds are collected here from ChEMBL document CHEMBL3580642, “Cytotoxic Bryostatin Derivatives from the South China Sea Bryozoan Bugula neritina” (J Nat Prod, 2015).

Each structure is given as a SMILES string. The source made the active and inactive calls. The calls are words filed in the database; no cut-off is given here.

Assay [1] relates to K562. The experiment in a line: Cytotoxicity against human K562 cells assessed as reduction in cell viability at 20 ug/ml incubated for 72 hrs by MTT method. It counts as functional, cell-based. In a few lines:
(§1)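 Cultures were kept in RPMI-1640 or DMEM with 10% FBS at 37 °C, 5% CO2. Adherent cells were dosed after 12 h attachment, and suspension cells were seeded at 1 × 10^5 cells/mL. Triplicate 72 h exposure was followed by MTT, DMSO solubilisation and OD 490 nm. Activity was scored at a concentration of 20 μg/mL.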
A general note: Tetrazolium assays rely on reduction of a dye to a coloured formazan, in cell work by metabolically active cells.

Assay [2] deals with HeLa. In words: Cytotoxicity against human HeLa cells assessed as reduction in cell viability at 20 ug/ml incubated for 72 hrs by MTT method. Type of assay: functional, cell-based. The gist of the method: as §1
Assay [3] relates to SGC-7901. In words: Cytotoxicity against human SGC7901 cells assessed as reduction in cell viability at 20 ug/ml incubated for 72 hrs by MTT method. Type of assay: functional, cell-based. In a few lines: as §1
Assay [4] has as its system U-937. In words: Cytotoxicity against human U937 cells assessed as reduction in cell viability at 20 ug/ml incubated for 72 hrs by MTT method. It counts as functional, cell-based. In a few lines: as §1
In assay [5] the test system is K562. In words: Cytotoxicity against human K562 cells assessed as reduction in cell viability incubated for 72 hrs by MTT method. It counts as functional, cell-based. Conditions: K562, 72 h. The gist of the method:
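Cells were grown in RPMI-1640 or DMEM with 10% FBS at 37 °C, humidified 5% CO2. Adherent cells attached for 12 h before dosing, and suspension cells were seeded at 1 × 10^5 cells/mL. […] MTT read-out used DMSO solubilisation and OD 490 nm. IC50 came from mean OD versus concentration curves.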

For assay [6], the system named is U-937. In words: Cytotoxicity against human U937 cells assessed as reduction in cell viability incubated for 72 hrs by MTT method. It counts as functional, cell-based. Conditions: U-937, 72 h.
A short description of assay [7]: Cytotoxicity against human SGC7901 cells assessed as reduction in cell viability incubated for 72 hrs by MTT method. Conditions: SGC-7901, 72 h.
The subject of assay [8] is HeLa. In words: Cytotoxicity against human HeLa cells assessed as reduction in cell viability incubated for 72 hrs by MTT method.

As to `CCCC(=O)O[C@H]1/C(=C/C(=O)OC)C[C@@H]2C[C@H]([C@@H](C)O)OC(=O)C[C@H](O)C[C@@H]3C[C@H](OC(=O)CC(C)C)C(C)(C)[C@](O)(C[C@@H]4C/C(=C/C(=O)OC)C[C@H](/C=C/C(C)(C)[C@]1(O)O2)O4)O3`, the inhibition result in assay [1], in assay [2], in assay [3] and in assay [4] was “inactive” throughout.
Regarding `CCCC(=O)O[C@H]1/C(=C/C(=O)OC)C[C@H]2C[C@H]([C@@H](C)O)OC(=O)C[C@H](O)C[C@@H]3C[C@H](OC(=O)C(C)(C)C)C(C)(C)[C@](OC)(C[C@@H]4C/C(=C/C(=O)OC)C[C@H](/C=C/C(C)(C)[C@]1(O)O2)O4)O3`, the inhibition result in assay [1], in assay [2], in assay [3] and in assay [4] was “inactive” each time.
`CCCC(=O)O[C@H]1/C(=C/C(=O)OC)C[C@H]2C[C@H]([C@@H](C)O)OC(=O)C[C@H](O)C[C@@H]3C[C@H](OC(=O)C(C)(C)C)C(C)(C)[C@](O)(C[C@@H]4C/C(=C/C(=O)OC)C[C@H](/C=C/[C@H](C)[C@]1(O)O2)O4)O3`: the inhibition result in assay [2] and in assay [3] was “inactive” throughout. For the same compound, the IC50 (in general, the midpoint of a concentration-inhibition curve) came out at 9900 nM in assay [5] and 7700 nM in assay [6].
With `COc1cccc2c1C(=O)c1c(O)c3c(c(O)c1C2=O)C[C@@](O)(C(=O)CO)C[C@@H]3O[C@H]1C[C@H](N)[C@H](O)[C@H](C)O1` [DOXORUBICIN], the concentration for half-maximal inhibition (IC50) stood at 200 nM in assay [7], 200 nM in assay [5] and 100 nM in assay [8].
